Assay results as given in ChEMBL document CHEMBL3526002, “Tissue distribution and identification of radioactivity components at elimination phase after oral administration of [¹⁴C]CS-1036, an α-amylase inhibitor, to rats” (Drug Metab Dispos, 2013).

Columns and labels:
Parameters in all cases: dose 5 mg/kg, dosed compound name [14C]CS-1036, route oral
Details in all cases: in vivo
[1] = Drug uptake in albino F344/DuCrlCrlj rat skeletal muscle at 5 mg/kg, po after 72 hrs by liquid scintillation counting; type: ADME, organism-based, Muscle tissue
Aorta = test: Drug uptake in albino F344/DuCrlCrlj rat aorta assessed as ng equivalent of CS-1036 at 5 mg/kg, po after 24 hrs by liquid scintillation counting; type: ADME, organism-based
[2] = Drug uptake in albino F344/DuCrlCrlj rat testis at 5 mg/kg, po after 4 hrs by liquid scintillation counting; type: ADME, organism-based
[3] = Drug uptake in albino F344/DuCrlCrlj rat fat at 5 mg/kg, po after 24 hrs by liquid scintillation counting; type: ADME, organism-based, Adipose tissue
Outline: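 Male F344/DuCrlCrlj rats (bought at 7 weeks, acclimatized 5–6 days; 159–167 g; n = 3 per time point) received a single oral dose of [14C]CS-1036 at 5 mg/kg. White adipose tissue was collected after abdominal aortic bleeding at 1, 4, 8, 24, 72, 168 or 336 h. Samples were counted by LSC with external-standard efficiency correction. Results were converted to ng equivalents per g from specific activity and sample weight.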

Thymus [4] = test: Drug uptake in albino F344/DuCrlCrlj rat thymus assessed as ng equivalent of CS-1036 at 5 mg/kg, po after 8 hrs by liquid scintillation counting; type: ADME, organism-based
Zone of skin [5] = test: Drug uptake in albino F344/DuCrlCrlj rat skin at 5 mg/kg, po after 336 hrs by liquid scintillation counting; type: ADME, organism-based
Stomach = test: Drug uptake in albino F344/DuCrlCrlj rat stomach at 5 mg/kg, po after 8 hrs by liquid scintillation counting; type: ADME, organism-based
[6] = Drug uptake in albino F344/DuCrlCrlj rat bone marrow at 5 mg/kg, po after 24 hrs by liquid scintillation counting; type: ADME, organism-based
Liver [7] = test: Drug uptake in albino F344/DuCrlCrlj rat liver assessed as ng equivalent of CS-1036 at 5 mg/kg, po after 8 hrs by liquid scintillation counting; type: ADME, organism-based
[8] = Drug uptake in albino F344/DuCrlCrlj rat trachea assessed as ng equivalent of CS-1036 at 5 mg/kg, po after 168 hrs by liquid scintillation counting; type: ADME, organism-based
Liver [9] = test: Drug uptake in albino F344/DuCrlCrlj rat liver assessed as ng equivalent of CS-1036 at 5 mg/kg, po after 1 hr by liquid scintillation counting; type: ADME, organism-based
Zone of skin [10] = test: Drug uptake in albino F344/DuCrlCrlj rat skin assessed as ng equivalent of CS-1036 at 5 mg/kg, po after 24 hrs by liquid scintillation counting; type: ADME, organism-based
Adrenal gland [11] = test: Drug uptake in albino F344/DuCrlCrlj rat adrenal gland assessed as ng equivalent of CS-1036 at 5 mg/kg, po after 1 hr by liquid scintillation counting; type: ADME, organism-based
Kidney = test: Drug uptake in albino F344/DuCrlCrlj rat kidney assessed as ng equivalent of CS-1036 at 5 mg/kg, po after 4 hrs by liquid scintillation counting; type: ADME, organism-based
[12] = Drug uptake in albino F344/DuCrlCrlj rat bone marrow assessed as ng equivalent of CS-1036 at 5 mg/kg, po after 168 hrs by liquid scintillation counting; type: ADME, organism-based
Small intestine [13] = test: Drug uptake in albino F344/DuCrlCrlj rat small intestine at 5 mg/kg, po after 8 hrs by liquid scintillation counting; type: ADME, organism-based
[14] = Drug uptake in albino F344/DuCrlCrlj rat testis assessed as ng equivalent of CS-1036 at 5 mg/kg, po after 8 hrs by liquid scintillation counting; type: ADME, organism-based
Thymus [15] = test: Drug uptake in albino F344/DuCrlCrlj rat thymus at 5 mg/kg, po after 336 hrs by liquid scintillation counting; type: ADME, organism-based
Cerebrum = test: Drug uptake in albino F344/DuCrlCrlj rat cerebrum assessed as ng equivalent of CS-1036 at 5 mg/kg, po after 24 hrs by liquid scintillation counting; type: ADME, organism-based
Outline: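 Single oral [14C]CS-1036 at 5 mg/kg was given to male rats (159–167 g; n = 3). Cerebrum was collected after aortic bleeding at 1, 4, 8, 24, 72, 168 or 336 h, weighed, and homogenized in 2 volumes of saline. A 0.5 ml aliquot was solubilized in Soluene-350 and counted by LSC with external-standard correction. Results are in ng equivalent/g tissue from specific activity and sample weight.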

Thymus [16] = test: Drug uptake in albino F344/DuCrlCrlj rat thymus assessed as ng equivalent of CS-1036 at 5 mg/kg, po after 1 hr by liquid scintillation counting; type: ADME, organism-based
[17] = Drug uptake in albino F344/DuCrlCrlj rat skeletal muscle at 5 mg/kg, po after 4 hrs by liquid scintillation counting; type: ADME, organism-based, Muscle tissue
[18] = Drug uptake in albino F344/DuCrlCrlj rat mandibular gland assessed as ng equivalent of CS-1036 at 5 mg/kg, po after 8 hrs by liquid scintillation counting; type: ADME, organism-based
Plasma = test: Drug uptake in albino F344/DuCrlCrlj rat plasma at 5 mg/kg, po after 168 hrs by liquid scintillation counting; type: ADME, organism-based
Large intestine [19] = test: Drug uptake in albino F344/DuCrlCrlj rat large intestine assessed as ng equivalent of CS-1036 at 5 mg/kg, po after 72 hrs by liquid scintillation counting; type: ADME, organism-based
[20] = Drug uptake in albino F344/DuCrlCrlj rat brown fat assessed as ng equivalent of CS-1036 at 5 mg/kg, po after 1 hr by liquid scintillation counting; type: ADME, organism-based, Brown adipose tissue
[21] = Drug uptake in albino F344/DuCrlCrlj rat testis assessed as ng equivalent of CS-1036 at 5 mg/kg, po after 168 hrs by liquid scintillation counting; type: ADME, organism-based
[22] = Drug uptake in albino F344/DuCrlCrlj rat epididymis assessed as ng equivalent of CS-1036 at 5 mg/kg, po after 1 hr by liquid scintillation counting; type: ADME, organism-based
Harderian gland = test: Drug uptake in albino F344/DuCrlCrlj rat harderian gland at 5 mg/kg, po after 168 hrs by liquid scintillation counting; type: ADME, organism-based
Small intestine [23] = test: Drug uptake in albino F344/DuCrlCrlj rat small intestine assessed as ng equivalent of CS-1036 at 5 mg/kg, po after 1 hr by liquid scintillation counting; type: ADME, organism-based
Blood = test: Drug uptake in albino F344/DuCrlCrlj rat blood assessed as ng equivalent of CS-1036 at 5 mg/kg, po after 4 hrs by liquid scintillation counting; type: ADME, organism-based
Outline: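 Male F344/DuCrlCrlj rats (159–167 g; n = 3 per time point) received a single oral dose of [14C]CS-1036 at 5 mg/kg. Blood was taken from the abdominal aorta at 1, 4, 8, 24, 72, 168 and 336 h. Radioactivity was counted by LSC with external-standard efficiency correction. Results were converted to ng equivalent of CS-1036/ml using specific activity and sample volume, and reported as mean + S.D.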

Adrenal gland [24] = test: Drug uptake in albino F344/DuCrlCrlj rat adrenal gland assessed as ng equivalent of CS-1036 at 5 mg/kg, po after 72 hrs by liquid scintillation counting; type: ADME, organism-based
Large intestine [25] = test: Drug uptake in albino F344/DuCrlCrlj rat large intestine at 5 mg/kg, po after 1 hr by liquid scintillation counting; type: ADME, organism-based

Radiolabel recovery [1]: 16.5 ngequiv/g | Radiolabel recovery (Aorta): 8.4 ngequiv/g | Radiolabel recovery [2]: 22.3 ngequiv/g | Radiolabel recovery [3]: 82.9 ngequiv/g | Radiolabel recovery (Thymus [4]): 47 ngequiv/g | Radiolabel recovery (Zone of skin [5]): 24.9 ngequiv/g | Radiolabel recovery (Stomach): 135 ngequiv/g | Radiolabel recovery [6]: 116 ngequiv/g | Radiolabel recovery (Liver [7]): 116 ngequiv/g | Radiolabel recovery [8]: 10.4 ngequiv/g | Radiolabel recovery (Liver [9]): 60 ngequiv/g | Radiolabel recovery (Zone of skin [10]): 8.2 ngequiv/g | Radiolabel recovery (Adrenal gland [11]): 3.3 ngequiv/g | Radiolabel recovery (Kidney): 173 ngequiv/g | Radiolabel recovery [12]: 23 ngequiv/g | Radiolabel recovery (Small intestine [13]): 121 ngequiv/g | Radiolabel recovery [14]: 24.1 ngequiv/g | Radiolabel recovery (Thymus [15]): 5.1 ngequiv/g | Radiolabel recovery (Cerebrum): 1.5 ngequiv/g | Radiolabel recovery (Thymus [16]): 2.1 ngequiv/g | Radiolabel recovery [17]: 41.4 ngequiv/g | Radiolabel recovery [18]: 24 ngequiv/g | Radiolabel recovery (Plasma): 3.57 ngequiv/ml | Radiolabel recovery (Large intestine [19]): 29.5 ngequiv/g | Radiolabel recovery [20]: 4.1 ngequiv/g | Radiolabel recovery [21]: 3.81 ngequiv/g | Radiolabel recovery [22]: 2.8 ngequiv/g | Radiolabel recovery (Harderian gland): 17.1 ngequiv/g | Radiolabel recovery (Small intestine [23]): 86500 ngequiv/g | Radiolabel recovery (Blood): 16.3 ngequiv/ml | Radiolabel recovery (Adrenal gland [24]): 30.3 ngequiv/g | Radiolabel recovery (Large intestine [25]): 1070 ngequiv/g
Compound: C[C@H]1O[C@@H](O[C@H]2[C@H](O)[C@@H](O)[C@@H](O[14C@H]3[14C@H](O)[14CH2]N[14C@@H]3[14CH2]O)O[C@@H]2CO)[C@H](O)[C@@H](O)[C@@H]1O
